# The source made the active and inactive calls. No cut-off for these calls is given here.
# Columns and labels:
# Soleus muscle [1] = test: Upregulation of GLUT4 expression in insulin resistant Sprague-Dawley rat soleus muscle at 1 to 2 uM incubated for 24 hrs by qRT-PCR analysis; assay type: functional, tissue-based; conditions: dose 1-2 µM
# Procedure, shortened: (§1)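 Isolated rat soleus muscle in gassed (95% O2–5% CO2) Krebs–Henseleit buffer. Insulin resistance induced in four steps: KHB with 0.1% BSA and 1 mM pyruvate for 24 h at 37 °C, then high glucose/insulin for 24 h, then 25 mM glucose for 5 h, then insulin for 30 min. Tissue then exposed in KHB for 24 h. qPCR normalized to β-/γ-actin geometric mean. Mean ± SEM, ANOVA/Duncan.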
# L6 [2] = test: Upregulation of PI3K expression in insulin resistant myotube differentiated rat L6 cells at 1 to 2 uM incubated for 24 hrs by qRT-PCR analysis; assay type: functional, cell-based; conditions: dose 1-2 µM
# Procedure, shortened: (§2)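 L6 myoblasts differentiated to myotubes in DMEM with 2% horse serum for 7 days, 2 × 10^4 cells per well. Insulin resistance induced in three steps: 25 mM glucose plus insulin for 24 h, then 5 mM glucose without insulin for 5 h, then insulin for 30 min. Compounds in DMEM with 2% inactivated FBS for 24 h. qPCR normalized to geometric mean of β-actin and γ-actin. Mean ± SEM, one-way ANOVA with Duncan test.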
# Soleus muscle [3] = test: Upregulation of PI3K expression in insulin resistant Sprague-Dawley rat soleus muscle at 1 to 2 uM incubated for 24 hrs by qRT-PCR analysis; assay type: functional, tissue-based; conditions: dose 1-2 µM; procedure, shortened: as §1
# Soleus muscle [4] = test: Upregulation of IRS-1 expression in insulin resistant Sprague-Dawley rat soleus muscle at 1 to 2 uM incubated for 24 hrs by qRT-PCR analysis; assay type: functional, tissue-based; conditions: dose 1-2 µM; procedure, shortened: as §1
# L6 [5] = test: Upregulation of IRS-1 expression in insulin resistant myotube differentiated rat L6 cells at 1 to 2 uM incubated for 24 hrs by qRT-PCR analysis; assay type: functional, cell-based; conditions: dose 1-2 µM; procedure, shortened: as §2
# L6 [6] = test: Upregulation of PKB/AKT2 expression in insulin resistant myotube differentiated rat L6 cells at 2 uM incubated for 24 hrs by qRT-PCR analysis; assay type: functional, cell-based; procedure, shortened: as §2
# Soleus muscle [7] = test: Downregulation of PKC-alpha expression in insulin resistant Sprague-Dawley rat soleus muscle at 1 to 2 uM incubated for 24 hrs by qRT-PCR analysis; assay type: functional, tissue-based; conditions: dose 1-2 µM; procedure, shortened: as §1
# L6 [8] = test: Downregulation of PKC-alpha expression in insulin resistant myotube differentiated rat L6 cells at 1 to 2 uM incubated for 24 hrs by qRT-PCR analysis; assay type: functional, cell-based; conditions: dose 1-2 µM; procedure, shortened: as §2
# [9] = Cytotoxicity against rat L6 cells assessed as cell viability at 50 to 250 uM incubated for 24 hrs by MTT assay relative to control; assay type: toxicity, cell-based; conditions: dose 50-250 µM, read-out: Activity
# Procedure, shortened: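 Rat L6 myoblasts, 2 × 10^4 cells per mL, allowed to attach, then exposed for 24 h to five concentrations (50–250 μM) from DMSO stocks; 0.1% DMSO as negative control. MTT at 0.5 mg mL−1 added for 4 h, formazan dissolved in DMSO, absorbance read at 570 nm. Viability calculated against control. Triplicate wells, three independent experiments.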
# Soleus muscle [10] = test: Upregulation of PKB/AKT2 insulin resistant Sprague-Dawley rat soleus muscle at 2 uM incubated for 24 hrs by qRT-PCR analysis; assay type: functional, tissue-based; procedure, shortened: as §1
# L6 [11] = test: Upregulation of GLUT4 expression in insulin resistant myotube differentiated rat L6 cells at 1 to 2 uM incubated for 24 hrs by qRT-PCR analysis; assay type: functional, cell-based; conditions: dose 1-2 µM; procedure, shortened: as §2
# L6 [12] = test: Upregulation of PKB/AKT2 expression in insulin resistant myotube differentiated rat L6 cells incubated for 24 hrs by qRT-PCR analysis; assay type: functional, cell-based; procedure, shortened: as §2
# L6 [13] = test: Downregulation of PKC-alpha expression in insulin resistant myotube differentiated rat L6 cells incubated for 24 hrs by qRT-PCR analysis; assay type: functional, cell-based; procedure, shortened: as §2
# Soleus muscle [14] = test: Upregulation of GLUT4 expression in insulin resistant Sprague-Dawley rat soleus muscle incubated for 24 hrs by qRT-PCR analysis; assay type: functional, tissue-based; procedure, shortened: as §1
# Soleus muscle [15] = test: Downregulation of PKC-alpha expression in insulin resistant Sprague-Dawley rat soleus muscle incubated for 24 hrs by qRT-PCR analysis; assay type: functional, tissue-based; procedure, shortened: as §1
# Soleus muscle [16] = test: Upregulation of PI3K expression in insulin resistant Sprague-Dawley rat soleus muscle incubated for 24 hrs by qRT-PCR analysis; assay type: functional, tissue-based; procedure, shortened: as §1
# L6 [17] = test: Upregulation of IRS-1 expression in insulin resistant myotube differentiated rat L6 cells incubated for 24 hrs by qRT-PCR analysis; assay type: functional, cell-based; procedure, shortened: as §2
# L6 [18] = test: Upregulation of GLUT4 expression in insulin resistant myotube differentiated rat L6 cells incubated for 24 hrs by qRT-PCR analysis; assay type: functional, cell-based; procedure, shortened: as §2
Structure (SMILES),Activity (Soleus muscle [1]),Activity (L6 [2]),Activity (Soleus muscle [3]),Activity (Soleus muscle [4]),Activity (L6 [5]),Activity (L6 [6]),Activity (Soleus muscle [7]),Activity (L6 [8]),"viability at 24 h, up to 250 µM [9] [%]",Activity (Soleus muscle [10]),Activity (L6 [11]),Activity (L6 [12]),Activity (L6 [13]),Activity (Soleus muscle [14]),Activity (Soleus muscle [15]),Activity (Soleus muscle [16]),Activity (L6 [17]),Activity (L6 [18])
O=C(N[C@H]1C(O)O[C@H](CO)[C@@H](O)[C@@H]1O)NS(=O)(=O)c1ccccc1 (some centres undefined),Active,Active,Active,Active,Active,Active,Active,Active,< 50,Active,Active,–,–,–,–,–,–,–
O=C(N[C@H]1C(O)O[C@H](CO)[C@@H](O)[C@@H]1O)NS(=O)(=O)c1ccc(Cl)cc1 (some centres undefined),Active,Active,Active,Active,Active,Active,Active,Active,50,Active,Active,–,–,–,–,–,–,–
CC(=O)OC[C@H]1OC(OC(C)=O)[C@H](NC(=O)NS(=O)(=O)c2ccc(C)cc2)[C@@H](OC(C)=O)[C@@H]1OC(C)=O (some centres undefined),Active,Active,Active,Active,Active,Active,Active,Active,50,Active,Active,–,–,–,–,–,–,–
CN(C)C(=N)NC(=N)N,–,–,–,–,–,–,–,–,–,–,–,Active,Active,Active,Active,Active,Active,Active
Cc1ccc(S(=O)(=O)NC(=O)N[C@H]2C(O)O[C@H](CO)[C@@H](O)[C@@H]2O)cc1 (some centres undefined),Active,Active,Active,Active,Active,Active,Active,Active,50,Active,Active,–,–,–,–,–,–,–
CC(=O)OC[C@H]1OC(OC(C)=O)[C@H](NC(=O)NS(=O)(=O)c2ccc(Cl)cc2)[C@@H](OC(C)=O)[C@@H]1OC(C)=O (some centres undefined),Active,Active,Active,Active,Active,Active,Active,Active,50,Active,Active,–,–,–,–,–,–,–
CC(=O)OC[C@H]1OC(OC(C)=O)[C@H](NC(=O)NS(=O)(=O)c2ccccc2)[C@@H](OC(C)=O)[C@@H]1OC(C)=O (some centres undefined),Active,Active,Active,Active,Active,Active,Active,Active,50,Active,Active,–,–,–,–,–,–,–
CCC1=C(C)CN(C(=O)NCCc2ccc(S(=O)(=O)NC(=O)N[C@H]3CC[C@H](C)CC3)cc2)C1=O,–,–,–,–,–,–,–,–,–,–,–,Active,Active,Active,Active,Active,Active,–
